This is an account of results in ChEMBL document CHEMBL1134836, “Design, synthesis, and biological evaluation of a series of lavendustin A analogues that inhibit EGFR and Syk tyrosine kinases, as well as tubulin polymerization” (J Med Chem, 2001).

One assay has as its system MDA-MB-435. Briefly: In vitro cytotoxicity against human breast MDA-MB-435 cells. Type of assay: functional.
For a further assay, the system named is OVCAR-3. Briefly: In vitro cytotoxicity against human ovarian OVCAR-3 cells. In kind it is functional.
The target of assay [1] is Epidermal growth factor receptor (Mus musculus, UniProt Q01279). Briefly: Inhibition of epidermal growth factor receptor phosphorylation in BaF3 mouse lymphoid cells. Type of assay: cell-based. A digest of the protocol: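 BaF3/EGFR cells serum-starved 24 h, then about 10^7 cells/mL treated 2 h at 37 °C with inhibitor at 3-5 concentrations. Chilled 20 min, then given EGF 100 ng/mL for 7 min on ice. Lysates precipitated on concanavalin A beads, run on SDS/PAGE, and immunoblotted with antiphosphotyrosine using ECL detection.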
Sequence of Epidermal growth factor receptor (Q01279 whole entry): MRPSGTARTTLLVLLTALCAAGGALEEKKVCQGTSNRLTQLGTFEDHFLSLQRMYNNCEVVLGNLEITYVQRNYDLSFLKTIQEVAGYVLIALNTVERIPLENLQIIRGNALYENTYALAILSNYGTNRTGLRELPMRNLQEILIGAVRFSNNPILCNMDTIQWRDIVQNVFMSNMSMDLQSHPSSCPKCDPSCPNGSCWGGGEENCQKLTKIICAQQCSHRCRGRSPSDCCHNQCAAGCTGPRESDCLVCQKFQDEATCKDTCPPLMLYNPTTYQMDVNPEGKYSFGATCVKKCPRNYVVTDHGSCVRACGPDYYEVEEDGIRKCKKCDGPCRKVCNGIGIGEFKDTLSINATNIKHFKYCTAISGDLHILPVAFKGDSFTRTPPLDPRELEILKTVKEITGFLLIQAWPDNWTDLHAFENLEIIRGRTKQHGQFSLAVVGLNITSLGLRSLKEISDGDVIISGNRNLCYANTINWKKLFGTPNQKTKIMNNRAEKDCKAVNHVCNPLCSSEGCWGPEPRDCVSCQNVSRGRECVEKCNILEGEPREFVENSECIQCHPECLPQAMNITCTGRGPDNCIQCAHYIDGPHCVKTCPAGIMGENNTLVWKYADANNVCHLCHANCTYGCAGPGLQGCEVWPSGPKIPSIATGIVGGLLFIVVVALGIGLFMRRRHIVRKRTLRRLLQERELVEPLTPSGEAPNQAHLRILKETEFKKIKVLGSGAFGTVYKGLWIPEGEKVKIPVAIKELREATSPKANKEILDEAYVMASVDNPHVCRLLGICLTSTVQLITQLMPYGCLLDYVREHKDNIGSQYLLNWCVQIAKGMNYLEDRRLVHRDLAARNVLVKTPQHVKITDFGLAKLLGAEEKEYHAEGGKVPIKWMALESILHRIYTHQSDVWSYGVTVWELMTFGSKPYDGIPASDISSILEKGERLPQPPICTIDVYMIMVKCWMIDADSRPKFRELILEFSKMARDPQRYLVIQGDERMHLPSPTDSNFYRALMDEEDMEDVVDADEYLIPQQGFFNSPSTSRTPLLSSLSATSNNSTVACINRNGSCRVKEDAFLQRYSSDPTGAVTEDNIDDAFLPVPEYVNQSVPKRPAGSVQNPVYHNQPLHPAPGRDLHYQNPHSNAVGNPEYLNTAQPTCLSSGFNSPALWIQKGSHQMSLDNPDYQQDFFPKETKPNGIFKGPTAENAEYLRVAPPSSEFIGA

Assay [2] has as its target Tyrosine-protein kinase SYK (Homo sapiens, UniProt P43405). The experiment in a line: In vitro inhibition of Syk protein tyrosine kinase. In kind it is functional. Summed up:
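Full-length GST-Syk from baculovirus-infected Sf9 cell lysates, held on glutathione-agarose. Stopped with 10 mM EDTA, beads washed, read by scintillation counting. IC50 determined graphically against DMSO control.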

For a further assay, the system named is HCT-116. The experiment in a line: In vitro cytotoxicity against human colon HCT116 cell culture. Type of assay: functional.
The subject of another assay is CCRF-CEM. The experiment in a line: Cytotoxic effect on human leukemia CCRF-CEM cells. Type of assay: functional.
The test system of the next assay is DU-145. Briefly: In vitro cytotoxicity against human prostate DU-145 cells. In kind it is functional.
Another assay relates to HOP-62. The experiment in a line: In vitro cytotoxicity against human lung HOP-62 cells. Type of assay: functional.
The next assay has as its system MCF-10A. The experiment in a line: Inhibition of DNA synthesis in MCF-10A cells. The note with it: Homo sapiens. In kind it is functional, cell-based. Summed up:
(§1)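 Cells seeded at 10^5/well and grown 24 h at 37 °C, then given inhibitor in DMSO at 3-5 concentrations, 3-4 wells each, for 48 h. [3H]thymidine pulse for 2 h. TCA-precipitated label solubilized in perchloric acid and counted.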

In the next assay the test system is SF-539. The experiment in a line: In vitro cytotoxicity against human CNS SF-539 cells. Type of assay: functional.
In another assay the test system is MCF7. Briefly: Inhibition of DNA synthesis in MCF-7 cells. In kind it is functional, cell-based. The following applies: Homo sapiens. A digest of the protocol:
as §1

The target of another assay is Tubulin beta chain (Bos taurus, UniProt Q6B856). The experiment in a line: Inhibition of bovine tubulin polymerization. A digest of the protocol:
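Electrophoretically homogeneous bovine brain tubulin. Polymerization followed spectrophotometrically with a temperature jump from 2-4 °C to 30 °C.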

Assay [3] addresses Tubulin beta chain (Bos taurus) (UniProt Q6B856). The experiment in a line: Percentage inhibition of binding of [3H]colchicine to tubulin at 50 uM.
The subject of another assay is Cancer cell lines. Briefly: Mean graph mid point (MGM) for growth inhibition of all human cancer cell lines successfully tested. Type of assay: functional.
The subject of a further assay is SN12C. The experiment in a line: In vitro cytotoxicity against human renal SN12C cells. Type of assay: functional.
In another assay the test system is UACC-62. The experiment in a line: In vitro cytotoxicity against human melanoma UACC-62 cells. Type of assay: functional.
For another assay, the system named is cancer cell lines (55). Briefly: Mean graph midpoint (MGM) for growth inhibition of all human cancer cell lines (55). Type of assay: functional.
The target in assay [4] is Tubulin beta chain (Bos taurus) (UniProt Q6B856). The note with it: 5 uM.
Sequence of Tubulin beta chain (Bos taurus) (Q6B856 whole entry): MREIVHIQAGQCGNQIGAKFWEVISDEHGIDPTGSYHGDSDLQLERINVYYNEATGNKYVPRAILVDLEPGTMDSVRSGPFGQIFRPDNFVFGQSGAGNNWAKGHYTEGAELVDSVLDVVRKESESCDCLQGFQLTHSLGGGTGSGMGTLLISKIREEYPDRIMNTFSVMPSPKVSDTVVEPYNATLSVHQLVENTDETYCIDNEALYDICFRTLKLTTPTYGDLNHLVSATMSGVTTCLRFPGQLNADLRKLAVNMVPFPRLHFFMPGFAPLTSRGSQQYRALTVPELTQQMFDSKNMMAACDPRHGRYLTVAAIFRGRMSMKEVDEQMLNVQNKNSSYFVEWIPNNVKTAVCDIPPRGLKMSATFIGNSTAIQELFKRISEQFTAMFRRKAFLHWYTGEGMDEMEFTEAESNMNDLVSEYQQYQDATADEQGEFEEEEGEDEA

Sequence of Tubulin beta chain (Q6B856 whole entry): as above

`O=C(NCCc1ccc(F)cc1)c1cc(NCc2cc(O)ccc2O)ccc1O`: the GI50 is 13 µM with MDA-MB-435; 11 µM in the assay with OVCAR-3; 9.2 µM with HCT-116; 0.29 µM in the assay with CCRF-CEM; 18 µM with DU-145; 12 µM in the assay on HOP-62. The GI50 worked out at 9.2 µM with SF-539, 7.7 µM in the assay with SN12C and 7.8 µM with UACC-62. Besides, the IC50 was found to be 4 µM in assay [1]; 5 µM in assay [2]; 10 µM in the assay with MCF-10A; 12 µM in the assay with MCF7; 4 µM against Tubulin beta chain. In addition, the Inhibition in [3] stood at 38%. Further, in the assay on Cancer cell lines, the MGM stood at 0.35 µM.
Take `O=C(NCCN1CCOCC1)c1cc(NCc2cc(O)ccc2O)ccc1O`: the GI50 is 13 µM in the assay on MDA-MB-435; 87 µM in the assay with OVCAR-3; 20 µM in the assay on HCT-116; 1.8 µM in the assay on CCRF-CEM; 17 µM in the assay on DU-145; 19 µM with SF-539. For the same molecule, the results for the GI50 in the assay on SN12C and with UACC-62 were 22 µM and 17 µM, respectively. In addition, the IC50 in assay [1] was over 50 µM; in assay [2], 1.5 µM; with MCF-10A, 16 µM; in the assay with MCF7, 14 µM; on Tubulin beta chain, 2.1 µM. In addition, the Inhibition in [3] worked out at 34%. In the assay on Cancer cell lines, this molecule showed an MGM of 19.5 µM.
In the case of `CC(C)CCCC(C)[C@H]1CC[C@H]2[C@@H]3CCC4C[C@@H](NC(=O)c5cc(NCc6cc(O)ccc6O)ccc5O)CC[C@]4(C)[C@H]3CC[C@]12C` (stereo not given in full), the MGM in the assay on cancer cell lines (55) was over 100 µM. Further, the IC50 in the assay with MCF7 was over 50 µM; against Tubulin beta chain, over 40 µM.
Consider `CCCCCCNC(=O)c1cc(NCc2cc(O)ccc2O)ccc1O`, for which the GI50 amounted to 15 µM in the assay with MDA-MB-435; 4 µM in the assay on OVCAR-3; 17 µM in the assay on HCT-116; 0.56 µM in the assay with CCRF-CEM; 15 µM in the assay with DU-145; 19 µM in the assay with HOP-62. Besides, the results for the GI50 with SF-539, in the assay with SN12C and in the assay with UACC-62 were 2.3 µM, 6.1 µM and 12 µM, respectively. In addition, the IC50 in [1] was 14 µM; in the assay on MCF-10A, 14 µM; in the assay on MCF7, 11 µM; against Tubulin beta chain, 3.6 µM. Also, the Inhibition in assay [3] worked out at 45%. The molecule also showed an MGM with Cancer cell lines of 8.7 µM.
On to `O=C(NCCCc1ccccc1)c1ccc(NCc2cc(O)ccc2O)cc1`, for which the GI50 in the assay with MDA-MB-435 was 5.8 µM; in the assay on OVCAR-3, 3 µM; in the assay on HCT-116 it was 6.4 µM; in the assay on CCRF-CEM, 0.83 µM; in the assay with DU-145, 13 µM; in the assay with HOP-62, 16 µM. In addition, the GI50 was 3.4 µM in the assay on SF-539, 3.2 µM in the assay with SN12C and 7.9 µM in the assay on UACC-62. The IC50 in assay [1] was found to be 33 µM; in assay [2], 35 µM; in the assay with MCF-10A, 3 µM; in the assay with MCF7, 0.4 µM; on Tubulin beta chain it was 5.7 µM. Besides, the MGM in the assay on Cancer cell lines is 5.3 µM.
On to `COc1ccc(/C=C\c2cc(OC)c(OC)c(OC)c2)cc1O`, for which the Inhibition in assay [4] amounted to 98%.
Consider `O=C(NCCc1ccc(Cl)cc1)c1cc(NCc2cc(O)ccc2O)ccc1O`, for which the concentration for 50% growth inhibition (GI50) was 20 µM in the assay with MDA-MB-435; 5.9 µM with OVCAR-3; 15 µM with HCT-116; 1.6 µM in the assay on CCRF-CEM; 16 µM in the assay on DU-145; 17 µM with HOP-62. Besides, the GI50 was 8.4 µM in the assay with SF-539, 9.8 µM with SN12C and 13 µM with UACC-62. For the same molecule, the IC50 in [1] was 46 µM; in assay [2] it was 25 µM; in the assay on MCF-10A, 9 µM; in the assay with MCF7, 13 µM; at Tubulin beta chain, 3.2 µM. Besides, the MGM in the assay with Cancer cell lines turned out to be 10 µM.
With `CCCCCCCCCCCCNC(=O)c1cc(NCc2cc(O)ccc2O)ccc1O`, the GI50 turned out to be 3.2 µM in the assay with MDA-MB-435; 1.9 µM in the assay on OVCAR-3; 2.1 µM in the assay with HCT-116; 0.34 µM with CCRF-CEM; 11 µM in the assay with DU-145; 3.8 µM in the assay with HOP-62. For the same molecule, the GI50 with SF-539 stood at 20 µM; in the assay on SN12C it was 2.6 µM; in the assay on UACC-62, 3.2 µM. The IC50 in assay [1] was 35 µM; in [2] it was 50 µM; with MCF-10A, 3 µM; in the assay on MCF7, 1 µM; against Tubulin beta chain it was over 40 µM. This molecule came in with an MGM in the assay with Cancer cell lines of 2.7 µM.
